From ChEMBL document CHEMBL5712087, “Targeting bromodomain-containing protein 4 (BRD4) inhibits MYC expression in colorectal cancer cells” (Neoplasia, 2019)
The source made the active and inactive calls. No cut-off for these calls is given here.

Columns and labels:
[1] = target: T1, Protein cereblon/Bromodomain-containing protein 4 (Homo sapiens) (UniProt O60885+Q96SW2); experiment: PROTAC activity at BRD4/Cereblon in human DLD-1 cells assessed as decrease in MYC protein expression at 5 to 10 uM for 24 hrs by Western blot analysis; format: cell-based; conditions: dose 5-10 µM
T1 sequence (Q96SW2 whole entry, looked up, other chains not shown): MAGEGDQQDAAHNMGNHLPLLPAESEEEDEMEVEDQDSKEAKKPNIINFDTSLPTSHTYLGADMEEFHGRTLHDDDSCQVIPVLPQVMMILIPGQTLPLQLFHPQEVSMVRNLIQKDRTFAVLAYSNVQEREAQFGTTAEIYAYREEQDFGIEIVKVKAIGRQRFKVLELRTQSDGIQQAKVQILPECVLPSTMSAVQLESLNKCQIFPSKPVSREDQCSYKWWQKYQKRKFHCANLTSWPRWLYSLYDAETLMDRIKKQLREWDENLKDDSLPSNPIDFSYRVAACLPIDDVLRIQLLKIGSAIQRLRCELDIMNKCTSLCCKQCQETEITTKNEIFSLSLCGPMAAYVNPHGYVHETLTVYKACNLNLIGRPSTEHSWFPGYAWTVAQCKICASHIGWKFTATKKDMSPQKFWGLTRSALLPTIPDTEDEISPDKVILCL
In short: (§1)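 Eight CRC lines exposed 24 h to PROTAC at 5 or 10 µM (stocks 2 mM in DMSO, diluted in PBS or medium). Lysis in RIPA with protease/phosphatase inhibitors and 2.5 mmol/l DTT; 15 µg protein on 10% SDS-PAGE, semi-dry transfer to nitrocellulose. Anti-BRD4 or anti-MYC at 1:1,000 overnight at 4 °C; GAPDH or β-actin loading control; chemiluminescence.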

[2] = target: T1, Protein cereblon/Bromodomain-containing protein 4 (Homo sapiens); experiment: PROTAC activity at BRD4/Cereblon in human LS174T-dbet1 resistant cells assessed as MYC protein expression at 500 to 1000 nM for 24 hrs by Western blot analysis; format: cell-based; conditions: dose 500-1000 nM
[3] = target: T1, Protein cereblon/Bromodomain-containing protein 4 (Homo sapiens); experiment: PROTAC activity at BRD4/Cereblon in human LS174T cells assessed as BRD4 protein degradation at 1 uM for 2 hrs by Immunofluorescence analysis
[4] = target: T1, Protein cereblon/Bromodomain-containing protein 4 (Homo sapiens); experiment: PROTAC activity at BRD4/Cereblon in human HCT116 p53-/- cells assessed as decrease in MYC protein expression at 5 to 10 uM for 24 hrs by Western blot analysis; format: cell-based; conditions: HCT-116, dose 5-10 µM; in short: as §1
[5] = target: T1, Protein cereblon/Bromodomain-containing protein 4 (Homo sapiens); experiment: PROTAC activity at BRD4/Cereblon in human LS174T cells assessed as decrease in BRD4 protein degradation at 5 to 10 uM for 24 hrs by Western blot analysis; format: cell-based; conditions: dose 5-10 µM; in short: as §1
[6] = target: T1, Protein cereblon/Bromodomain-containing protein 4 (Homo sapiens); experiment: PROTAC activity at BRD4/Cereblon in human LS174T cells assessed as BRD4 protein degradation at 100 to 500 nM pretreated with proteasome inhibitor MG132 for 4 hrs by Western blot analysis; format: cell-based; conditions: dose 100-500 nM
In short: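 LS174t cells pre-incubated 4 h with proteasome inhibitor MG132 (10 mM DMSO stock) before PROTAC exposure. BRD4 read by immunoblot: 15 µg lysate, 10% SDS-PAGE, anti-BRD4 1:1,000 overnight at 4 °C, GAPDH/β-actin loading control.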

[7] = target: T1, Protein cereblon/Bromodomain-containing protein 4 (Homo sapiens); experiment: PROTAC activity at BRD4/Cereblon in human COLO 320 cells assessed as decrease in BRD4 protein degradation at 5 to 10 uM for 24 hrs by Western blot analysis; format: cell-based; conditions: dose 5-10 µM; in short: as §1
[8] = target: T1, Protein cereblon/Bromodomain-containing protein 4 (Homo sapiens); experiment: PROTAC activity at BRD4/Cereblon in human LS174T-dbet1 resistant cells assessed as MYC mRNA level at 500 to 1000 nM for 24 hrs by RT-qPCR analysis; format: cell-based; conditions: dose 500-1000 nM
In short: (§2)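 Total RNA from 10^6 cells after 24 h treatment, Trizol-extracted and integrity-checked. 0.7 µg reverse transcribed, then SYBR-type qPCR: 95 °C 5 min, 40 cycles of 95 °C 15 s/60 °C 60 s. Melting curves checked. MYC or BRD4 normalised to PPIA and ACTB by ΔΔCq. At least three experiments; means ± SD.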

[9] = target: T1, Protein cereblon/Bromodomain-containing protein 4 (Homo sapiens); experiment: PROTAC activity at BRD4/Cereblon in human fibroblast cells assessed as effect on MYC protein expression at 500 to 1000 nM for 24 hrs by Western blot analysis; format: cell-based; conditions: dose 500-1000 nM
In short: (§3)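 Cells treated 24 h across 1 nM–10 µM range (fibroblasts at 500/1000 nM). Immunoblot: RIPA lysate with 2.5 mmol/l DTT, 15 µg per lane on 10% SDS-PAGE, nitrocellulose, 5% milk block 1 h. BRD4 or MYC primary 1:1,000 overnight at 4 °C, HRP secondary 1:10,000 for 60 min; GAPDH/β-actin loading control; ECL detection.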

[10] = target: T1, Protein cereblon/Bromodomain-containing protein 4 (Homo sapiens); experiment: PROTAC activity at BRD4/Cereblon in human LS174T cells assessed as BRD4 protein degradation at 100 to 1000 nM for 24 hrs by Western blot analysis; format: cell-based; conditions: dose 100-1000 nM; in short: as §3
[11] = target: T1, Protein cereblon/Bromodomain-containing protein 4 (Homo sapiens); experiment: PROTAC activity at BRD4/Cereblon in human HCT116 p53-/- cells assessed as decrease in BRD4 protein degradation at 5 to 10 uM for 24 hrs by Western blot analysis; format: cell-based; conditions: HCT-116, dose 5-10 µM; in short: as §1
[12] = target: T1, Protein cereblon/Bromodomain-containing protein 4 (Homo sapiens); experiment: PROTAC activity at BRD4/Cereblon in human LS174T cells assessed as BRD4 mRNA level at 500 to 1000 nM for 24 hrs by RT-qPCR analysis; format: cell-based; conditions: dose 500-1000 nM; in short: as §2
[13] = target: T1, Protein cereblon/Bromodomain-containing protein 4 (Homo sapiens); experiment: PROTAC activity at BRD4/Cereblon in human LS174T cells assessed as decrease in MYC protein expression at 5 to 10 uM for 24 hrs by Western blot analysis; format: cell-based; conditions: dose 5-10 µM; in short: as §1
[14] = target: T2, von Hippel-Lindau disease tumor suppressor/Bromodomain-containing protein 4 (Homo sapiens) (UniProt O60885+P40337); experiment: PROTAC activity at BRD4/VHL E3 ligase in human DLD-1 cells assessed as decrease in MYC protein expression at 5 to 10 uM for 24 hrs by Western blot analysis; format: cell-based; conditions: dose 5-10 µM; in short: as §1
T2 sequence (P40337 whole entry, looked up, other chains not shown): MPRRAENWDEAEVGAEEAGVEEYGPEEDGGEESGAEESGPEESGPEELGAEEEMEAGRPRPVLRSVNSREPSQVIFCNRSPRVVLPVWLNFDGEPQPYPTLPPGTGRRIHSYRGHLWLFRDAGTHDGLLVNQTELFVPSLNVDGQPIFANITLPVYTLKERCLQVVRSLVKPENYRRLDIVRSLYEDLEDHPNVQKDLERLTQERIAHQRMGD

[15] = target: T2, von Hippel-Lindau disease tumor suppressor/Bromodomain-containing protein 4 (Homo sapiens); experiment: PROTAC activity at BRD4/VHL E3 ligase in human LS174T cells assessed as BRD4 protein degradation at 250 nM for 2 hrs and measured 22 hrs after washout by Western blot analysis; format: cell-based
In short: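 LS174t cells were exposed to PROTAC for 2 h. For washout, the PROTAC was removed by changing the culture medium and cells were harvested 22 h later. BRD4 was assessed by western blot (15 µg lysate, 10% SDS-PAGE, chemiluminescence), normalised against GAPDH/β-actin.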

[16] = target: T2, von Hippel-Lindau disease tumor suppressor/Bromodomain-containing protein 4 (Homo sapiens); experiment: PROTAC activity at BRD4/VHL E3 ligase in human HCT116 p53-/- cells assessed as decrease in MYC protein expression at 5 to 10 uM for 24 hrs by Western blot analysis; format: cell-based; conditions: HCT-116, dose 5-10 µM; in short: as §1
[17] = target: T2, von Hippel-Lindau disease tumor suppressor/Bromodomain-containing protein 4 (Homo sapiens); experiment: PROTAC activity at BRD4/VHL E3 ligase in human DLD-1 cells assessed as decrease in BRD4 protein degradation at 5 to 10 uM for 24 hrs by Western blot analysis; format: cell-based; conditions: dose 5-10 µM; in short: as §1
[18] = target: T2, von Hippel-Lindau disease tumor suppressor/Bromodomain-containing protein 4 (Homo sapiens); experiment: PROTAC activity at BRD4/VHL E3 ligase in human SW480 cells assessed as decrease in MYC protein expression at 5 to 10 uM for 24 hrs by Western blot analysis; format: cell-based; conditions: dose 5-10 µM
In short: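 Eight CRC lines, including LS174t (RPMI 1640) and SW480 (DMEM/HamsF12), all with 10% FCS, were treated with PROTAC at 5 and 10 µM. BRD4 and MYC proteins were detected by immunoblot (RIPA lysate, 15 µg, 10% gel, primary 1:1,000 overnight at 4 °C), with GAPDH/β-actin as loading control.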

[19] = target: T2, von Hippel-Lindau disease tumor suppressor/Bromodomain-containing protein 4 (Homo sapiens); experiment: PROTAC activity at BRD4/VHL E3 ligase in human LS174T cells assessed as BRD4 protein degradation at 1 µM for 2 hrs by Immunofluorescence analysis
[20] = target: T2, von Hippel-Lindau disease tumor suppressor/Bromodomain-containing protein 4 (Homo sapiens); experiment: PROTAC activity at BRD4/VHL E3 ligase in human HCT116 p53-/- cells assessed as decrease in BRD4 protein degradation at 5 to 10 uM for 24 hrs by Western blot analysis; format: cell-based; conditions: HCT-116, dose 5-10 µM; in short: as §1

In the case of `Cc1sc2c(c1C)C(c1ccc(Cl)cc1)=N[C@@H](CC(=O)NCCCCNC(=O)COc1cccc3c1C(=O)N(C1CCC(=O)NC1=O)C3=O)c1nnc(C)n1-2` (stereo not given in full), the Activity [1] is reported as “Active”, the Activity [2] is reported as “inactive” and the Activity [3] is reported as “Active”. The Activity [4] was “Active”, the Activity [5] was “Active” and the Activity [6] was “inactive”. The Activity [7] was “Active”, the Activity [8] was “inactive” and the Activity [9] was “inactive”. For the same compound, the Activity [10] was “Dose-Dependent Effect”, the Activity [11] was “Active” and the Activity [12] was “inactive”. The Activity [13] was “Active”.
`Cc1ncsc1-c1ccc(CNC(=O)[C@@H]2C[C@@H](O)CN2C(=O)[C@@H](NC(=O)COCCOCCOCCNC(=O)C[C@@H]2N=C(c3ccc(Cl)cc3)c3c(sc(C)c3C)-n3c(C)nnc32)C(C)(C)C)cc1` was tested, and the Activity [14] was “inactive”, the Activity [15] was “inactive” and the Activity [16] was “Active”. For the same compound, the Activity [17] was “inactive”, the Activity [18] was “Active” and the Activity [19] was “Active”. For the same compound, the Activity [20] was “Active”.
